Assay results: article PMC6655586 (Nature, 2019)

Assays:
HTS cells = assay: Mitochondrial membrane potential; assay type: cell-based, mouse; conditions: 1 μM, 10 minutes
Summary of the method: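 HTS cells were exposed for 10 minutes to DMSO, test compound, FCCP, rotenone, antimycin A or oligomycin A, then mitochondrial membrane potential was quantified. Mean ± SD; n = 3 (FCCP, rotenone) or 4 (others).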

MEFs = assay: Western blot for ATF4 in MEFs; assay type: cell-based, mouse; conditions: 1 μM, 6 hours

Row | Compound | acute change of mitochondrial membrane potential (HTS cells) | ATF4 induction (MEFs)
1 | oligomycin A | acute increase in mitochondrial membrane potential | ATF4 induction
2 | CCCCCC[C@H]1C(=O)O[C@H](C)[C@H](NC(=O)c2cccc(NC=O)c2O)C(=O)O[C@@H](C)[C@@H]1OC(=O)CC(C)C [antimycin A] | acute reduction of membrane potential | ATF4 induction
3 | C=C(C)[C@H]1Cc2c(ccc3c2O[C@@H]2COc4cc(OC)c(OC)cc4[C@@H]2C3=O)O1 [rotenone] | acute reduction of membrane potential | ATF4 induction
